Data from ChEMBL document CHEMBL2440044, “Synthesis and anti-tumor activity of carbohydrate analogues of the tetrahydrofuran containing acetogenins” (Bioorg Med Chem, 2013).

Key:
Type in all cases: functional, cell-based
[1] = tested on: MDA-MB-231; experiment: Cytotoxicity against human MDA-MB-231 cells after 48 hrs by Cell titer Glo assay; conditions: MDA-MB-231, 48 h
Summary of the method: (§1)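 Cells grown in medium with 10% FBS and penicillin-streptomycin: DMEM for HeLa, MDA-MB231 and PC-3, RPMI for Jurkat. Compounds were taken from 20 mM DMSO stocks and serially diluted in medium at 37 °C. Cells were exposed for 48 h. Viability was read as ATP luminescence and normalized to untreated control (% viability). IC50 came from dose-response curve fits; each was run three times and given as mean ± SD.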

[2] = tested on: HeLa; experiment: Cytotoxicity against human HeLa cells after 48 hrs by Cell titer Glo assay; summary of the method: as §1
[3] = tested on: Jurkat; experiment: Cytotoxicity against human Jurkat cells after 48 hrs by Cell titer Glo assay; summary of the method: as §1
[4] = tested on: PC-3; experiment: Cytotoxicity against human PC3 cells after 48 hrs by Cell titer Glo assay; conditions: PC-3, 48 h; summary of the method: as §1

| Structure (SMILES) | IC50 [1] [µM] | IC50 [2] [µM] | IC50 [3] [µM] | IC50 [4] [µM] |
| --- | --- | --- | --- | --- |
| CCCCCCCCCCCO[C@H]1[C@@H](O)[C@@H](CO)O[C@@H](OCCCCCCCCCCCC[C@@H](O)CC2=C[C@H](C)OC2=O)[C@@H]1O | 73.5 | 50.3 | 78.2 |  |
| CCCCCCCCCCCOC[C@H]1O[C@H](OCCCCCCCCCCCC[C@@H](O)CC2=C[C@H](C)OC2=O)C[C@@H](O)[C@@H]1O | 16.8 | 16.3 | 13.3 | 44 |
| CCCCCCCCCCCOC[C@@H]1CC[C@H](O)[C@@H](OCCCCCCCCCCCC[C@@H](O)CC2=C[C@H](C)OC2=O)O1 | 21.8 | 13.9 | 10.7 | 28.7 |
| CCCCCCCCCCCOC[C@@H]1C[C@H](O)[C@H](O)[C@@H](OCCCCCCCCCCCC[C@@H](O)CC2=C[C@H](C)OC2=O)O1 | 36.7 | 23.3 | 19.7 | 52.8 |
| CCCCCCCCCCCOC[C@H]1O[C@H](OCCCCCCCCCCCC[C@@H](O)CC2=C[C@H](C)OC2=O)[C@@H](O)[C@@H](O)[C@@H]1O | 21.2 | 15.2 | 10.1 | 32.6 |
| CCCCCCCCCCCC[C@@H](O)[C@H]1CC[C@H]([C@H](O)CCCCC[C@@H](O)CCCCCCC2=C[C@H](C)OC2=O)O1 | 34.2 | 21 | 17.8 | 43.1 |
